Compound activity from PubChem.
EBNA-1 inh: EBNA-1 DNA-binding inhibitors, primary screen, biochemical, fluorescence polarization. inhibition, % at 14.8 µM. hit rate 0.34% among 300,000; in the data active = inhibition above about 28%
core dimer inh: inhibitors of HCV core protein dimerization, primary screen, biochemical, TR-FRET, high-throughput; AID 1899, 2009; hit rate 0.33% among 300,000; TR-FRET GST/Flag-core106 dimerization, 1536-well; inhibition, % at 5 µM;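 active = inhibition above the mean of all tested compounds plus 3 SD, set per screening campaign, cut at about 45% in these data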
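Assay system: Tagged HCV core106 pair (GST and Flag) | Buffer or medium: KF-containing HEPES buffer, pH 7.45, DTT, CHAPS, BSA | Also added: Eu donor and XL665 acceptor anti-tag antibodies | Dosing: One concentration, 5 µM, in 0.5% DMSO | Timing: 4 h at 22.5 °C | Technique: TR-FRET 671 and 617 nm emission | Repeats: Singlicate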
NS3 helicase inh: inhibitors of HCV NS3 helicase, primary screen, biochemical, Cy5 molecular beacon fluorescence; NS3 helicase DNA unwinding; Hepatitis C virus NS3 helicase; AID 1800, 2009; inhibition, % at 10.9 µM; hit rate 0.56% among 290,000;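 active = inhibition above the mean of all tested compounds plus 3 SD, set per campaign, cut at about 35% in these data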;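 note: 0% = DMSO wells and 100% = thioflavine S control wells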
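System: NS3 helicase fragment of HCV / Schedule: 1 h at 25 °C / Control set: DMSO alone as 0% and 110 µM thioflavine S as 100% / Reagent: Cy5/quencher beacon DNA duplex and ATP to start / Technique: Cy5 fluorescence / Replication: singlicate / Evaluation: % inhibition of end-to-start signal ratio versus controls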
EBV gp42 block: Epstein-Barr virus gp42 inhibitors, primary screen, biochemical, uHTS, fluorescence polarization; Glycoprotein 42 (Epstein-Barr virus (strain AG876)), Q1HVG2; Fluorescence polarization binding assay, mP read-out; hit rate 0.42% among 220,000; inhibition, % (tested at 21.74 µM); in the data active = inhibition above about 50%
Target sequence (Q1HVG2 whole entry, looked up): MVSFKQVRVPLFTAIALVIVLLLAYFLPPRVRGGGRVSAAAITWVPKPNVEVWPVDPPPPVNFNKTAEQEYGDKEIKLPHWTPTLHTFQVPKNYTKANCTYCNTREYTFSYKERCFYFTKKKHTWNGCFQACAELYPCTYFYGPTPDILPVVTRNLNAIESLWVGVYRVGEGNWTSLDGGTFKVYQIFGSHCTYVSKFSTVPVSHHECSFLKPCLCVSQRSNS
ZTA DNA inh: ZTA (EBV) inhibition in EBNA-1 counter-screen. P03206. ZTA-DNA binding, fluorescence polarization. inhibition, % at 11 µM. hit rate 0.15% among 320,000. AID 2234; in the data active = inhibition above about 33%
Target sequence (P03206 whole entry, looked up): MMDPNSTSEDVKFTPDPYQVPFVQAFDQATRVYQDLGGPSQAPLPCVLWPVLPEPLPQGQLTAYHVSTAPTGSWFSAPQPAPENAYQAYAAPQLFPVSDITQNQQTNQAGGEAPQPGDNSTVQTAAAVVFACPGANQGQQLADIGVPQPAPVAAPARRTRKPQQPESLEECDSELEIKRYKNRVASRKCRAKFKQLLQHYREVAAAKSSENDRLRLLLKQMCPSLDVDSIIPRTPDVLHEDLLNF
MEX-5 binding: MEX-5 zinc finger RNA-binding disruptors – biochemical, C. elegans, fluorescence polarization, MLPCN library, primary screen; MEX-5/FITC-TCR2 RNA binding; hits give low values; activity score (negative = inhibition of binding), % at 10 µM; hit rate 0.38% among 300,000; AID 1832, 2009;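 active = inhibition past about -25% in most replicates, and total fluorescence under double the plate's negative control median, limit read from the data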;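 note: 0% = DMSO and -100% = 5 µM competing unlabeled TCR2 RNA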
EBNA-1 confirm: EBNA-1 DNA-binding inhibitors, retest, confirmation, biochemical, fluorescence polarization, triplicate; shares compounds with EBNA-1 inh; Recombinant EBNA-1 DBD, Cy5-DNA fluorescence polarization; inhibition, % at 14.8 µM; hit rate 35% among 830;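 active = mean inhibition across replicates above a set limit taken from the earlier primary screen, cut at about 28% in these data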;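 note: plate controls were EBNA-1 protein with DMSO for no effect and wells lacking EBNA-1 for full effect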
ZTA DNA inh trip: EBV Zta DNA binding inhibitors, counter-screen for EBNA-1 inhibitor project, biochemical, fluorescence polarization, triplicate | Zta-ZRE DNA binding, Cy5 fluorescence polarization | inhibition, % at 11.1 µM | shares compounds with EBNA-1 inh | 830 tested, under 10 active | AID 2328, 2010;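 active = mean inhibition over triplicates above a set limit taken from the primary EBNA-1 screen, cut at about 37% in these data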;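 note: purified full length Zta protein with Cy5 labeled ZRE DNA probe; 0% = Zta with DMSO and 100% = wells lacking Zta protein; inhibitors lower polarization by freeing the labeled DNA probe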
* = called active by the depositor; nt = no result given; + = active, no number. Most compounds without a hit are left out; they make up all but 1.7% or so of the library.

SMILES | EBNA-1 inh | core dimer inh | NS3 helicase inh | EBV gp42 block | ZTA DNA inh | MEX-5 binding | EBNA-1 confirm | ZTA DNA inh trip
COc1ccc(NC(=O)COC(=O)CNC(=O)c2cccs2)cc1Cl | nt | nt | nt | nt | -8 | nt | nt | nt
COc1ccc(NC(=O)COc2ccc3c(C)cc(=O)oc3c2)cc1S(=O)(=O)N1CCCCC1 | 101* | 10 | nt | nt | 17 | 0 | 67* | 10
CC(=O)Nc1nc2n(n1)C(c1ccccc1)C=C(c1ccccc1)N2 (stereo unspecified) | 8 | -6 | -6 | 32 | 4 | -1 | nt | nt
Cc1cc(N2CCOCC2)ccc1/C=C1\NC(=O)N(CC(=O)Nc2ccccc2C)C1=O | 42* | -4 | 4 | -13 | 12 | 0 | 6 | -5
COc1ccc(CNC(=O)c2cc3c(=O)n4ccccc4nc3n(Cc3ccco3)c2=N)cc1 | nt | nt | 2 | nt | nt | nt | nt | nt
COc1ccc(C(=O)N/C(=C/c2ccco2)C(=O)NCc2ccco2)cc1 | -10 | 0 | 3 | nt | -4 | 0 | nt | nt
CCOc1ccc(Nc2ncnc3c2nnn3Cc2ccccc2)cc1 | 36* | -13 | -6 | nt | -2 | -3 | 9 | -8
CCN(CC)c1ccc(/C=C(\C#N)C(N)=O)cc1 | nt | nt | -7 | -97 | nt | nt | nt | nt
NS(=O)(=O)c1ccc(CCNC(=O)c2cc(-c3ccccn3)nc3ccc(Br)cc23)cc1 | 43* | 22 | 5 | -19 | -1 | -4 | 36* | 3
Nc1n[nH]c2cc(=O)n(-c3cccc(C(F)(F)F)c3)nc12 | 7 | -2 | 9 | 28 | -19 | -19 | nt | nt
Cc1ccc(/C=C/C(=O)Nc2ccc(S(N)(=O)=O)cc2)o1 | -1 | 0 | 3 | -16 | -15 | -1 | nt | nt
O=C(NCCc1c[nH]c2ccccc12)C(=O)Nc1ccccc1 | 35* | 21 | 6 | -20 | 5 | -1 | 2 | -8
COc1cc(NC(=O)c2ccc(C)c([N+](=O)[O-])c2)ccc1NC(=O)c1ccco1 | 51* | 2 | 4 | -3 | -12 | -1 | 14 | -6
Cc1ccccc1N1CC(C(=O)Nc2nnc(SCC(=O)Nc3nccs3)s2)CC1=O (stereo unspecified) | 14 | 35 | 16 | -17 | 15 | -2 | nt | nt
COc1ccc(Oc2ccc(NC(=O)c3ccccc3C)cc2)cc1 | -1 | 2 | -5 | 7 | 0 | 1 | nt | nt
COc1cc(Cn2c(N)c(C#N)c3nc4ccccc4nc32)cc(OC)c1 | 92* | 3 | -13 | -1 | -7 | 2 | 25 | -3
COc1ccc(-n2ncc3c(=O)n(CC(=O)N4c5ccccc5CC4C)cnc32)cc1 (stereo unspecified) | 31* | 7 | 7 | -11 | 1 | 2 | 1 | 4
CCn1c(SCC(=O)c2c[nH]c3ccccc23)nnc1-c1cccs1 | 30* | -4 | -16 | -22 | -3 | -9 | 23 | 12
CCOc1ncccc1C(=O)OCC(=O)Nc1ccc(C(N)=O)cc1 | + | 0 | 0 | -7 | -5 | 0 | 7 | 11
COc1ccc(/C=C(\C#N)C(=O)Nc2cccc3ncccc23)cc1OC | 3 | 19 | 20 | 1 | 9 | -5 | nt | nt
NC(=O)C[N+]1(CC#CC(O)(c2ccccc2)c2ccccc2)CCCC1 | 128* | -12 | 2 | -26 | 12 | 3 | 2 | -1
Cc1ccccc1-c1nsc(SCC(=O)Nc2ccc3c(c2)OCO3)n1 | 31* | 0 | 6 | -12 | 10 | 0 | 18 | 14
CCCCN(C(=O)c1ccc(NC2CC2)c([N+](=O)[O-])c1)c1c(N)n(CC(C)C)c(=O)[nH]c1=O | nt | nt | nt | nt | 12 | nt | nt | nt
COC(=O)c1ccc2c(=O)[nH]c(CSc3nc(-c4ccc(F)cc4)cs3)nc2c1 | 60* | -13 | 5 | -5 | -17 | -3 | 34* | 12
O=C1COc2ccc(C(=O)COC(=O)c3cc(S(=O)(=O)NCc4ccccc4)ccc3O)cc2N1 | 31* | 6 | -2 | -19 | 6 | 0 | 5 | -4
SMILES | EBNA-1 inh | core dimer inh | NS3 helicase inh | EBV gp42 block | ZTA DNA inh | MEX-5 binding | EBNA-1 confirm | ZTA DNA inh trip
COc1ccc(NC(=O)c2ccc3c(c2)CCN3S(=O)(=O)c2ccccc2)c(OC)c1 | 28* | 18 | -13 | nt | -1 | 3 | 15 | 5
COc1ccccc1CN1C(=O)[C@@H]2C(CC(N)=O)NC3(C(=O)Nc4c3ccc(Cl)c4C)[C@@H]2C1=O (stereo partly specified) | 28* | 0 | 5 | -21 | 8 | -3 | 49* | -7
CC(=O)c1ccc(OCCCC(=O)N2CCN(S(=O)(=O)c3ccc(C)cc3C)CC2)cc1 | -11 | -4 | nt | nt | 6 | 2 | nt | nt
COc1ccc(S(=O)(=O)NC2CC3CCC2C3)cc1 (stereo unspecified) | -8 | 5 | -2 | nt | 7 | -1 | nt | nt
Cc1cccc(C)c1NC(=O)COc1ccc2c(C)c(Cc3ccccc3)c(=O)oc2c1 | 68* | 20 | 1 | -11 | 11 | -3 | 7 | -5
CN1C(=O)/C(=C\c2ccccc2F)Sc2ccc(C(=O)NC3CCN(Cc4ccccc4)CC3)cc21 | -14 | -7 | -40 | nt | -13 | 1 | nt | nt
CCCNC(=O)c1ccc2c(=O)c(O)c(-c3ccc(OC)cc3)[nH]c2c1 | 32* | -17 | nt | -18 | 4 | -6 | -6 | 7
COc1ccc(O)c(-c2cc(C(F)(F)C(F)F)nc(-c3ccccc3)n2)c1 | 31* | -3 | -1 | -8 | -4 | 1 | 8 | 4
COCCCNC(=O)c1ccc(Cn2c(=O)c3ccccc3n(Cc3ccccc3C#N)c2=O)cc1 | 33* | 3 | -2 | -14 | 6 | 0 | 11 | 1
O=C(NCc1cccs1)C1CCC(CNS(=O)(=O)c2ccc(Br)s2)CC1 (stereo unspecified) | 4 | 10 | 5 | -10 | -8 | -1 | nt | nt
COC(=O)[C@@H]1C[C@@H]2CC[C@@H](O)C[C@@H]2N1Cc1ccccc1OS(=O)(=O)c1ccc(C)cc1 | -10 | 9 | nt | -29 | 1 | 3 | nt | nt
O=C(c1ccccc1F)N1CCN(S(=O)(=O)c2ccc(S(=O)(=O)N3CCCCCC3)cc2)CC1 | 31* | 4 | -1 | -10 | 3 | -5 | 33* | -6
CCCNC(=O)C(CC)NC(=O)c1cccc([N+](=O)[O-])c1 (stereo unspecified) | nt | nt | nt | nt | -6 | nt | nt | nt
